Data set [1] is described as follows: Diffusion and permeability studies. As to conditions: after 480 min, PBS pH 6.8, 37 °C, NAR 50 mg/mL in donor. The data set is classed as in vitro ADME.
Data set [2] can be described thus: Pharmacokinetic study after oral administration. The data set is classed as in vivo, Wistar rats. As to conditions: male, Wistar, rat, plasma, 50 mg/kg. In short, it runs like this:
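Male Wistar rats (220–250 g, 10–12 weeks) were fasted overnight with water ad libitum (n = 6/group). They were dosed orally with the compound as a 0.5% w/v Na-CMC suspension or DES formulation. Retro-orbital blood was drawn at 0, 0.5, 2, 4, 6, 8, 12 and 24 h. Plasma was precipitated with acetonitrile (1:3) and assayed by isocratic C18 HPLC-DAD at 283 nm. Parameters came from PK software; mean ± SD.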

The conditions of data set [3]: cited from earlier work.

The term AUC(0-t) denotes the area under the concentration-time curve up to a stated or last time point. Low values mean less exposure, high ones more exposure. One may read the Cmax as the maximum level reached in the sampled fluid or tissue. One may read the MRT as a mean duration of stay, worked out from the concentration-time curve. The term Tmax denotes the time from dosing to the highest level. The half-life is the time needed for the level to fall by half in the phase considered. A lower half-life goes with fast loss. For the compound `C[C@@H]1O[C@@H](O[C@H]2[C@H](Oc3cc(O)c4c(c3)O[C@H](c3ccc(O)cc3)CC4=O)O[C@H](CO)[C@@H](O)[C@@H]2O)[C@H](O)[C@H](O)[C@H]1O` [NAR (pure), 4′,5,7-trihydroxyflavanone 7-rhamnoglucoside], the “amount of NAR diffused” value in data set [1] is listed as 30.78 ± 3.4 % w/v. In data set [2], the AUC(0-t) was 226 ± 4.2 ng·h/mL, the Cmax is 31.2 ± 2.3 ng/mL, the MRT came to 6.46 ± 1.7 h and the Tmax was 4.1 ± 0.6 h. In data set [2], this compound showed a half-life of 3.43 ± 1.1 h. Further, in data set [3], the elimination half-life is on record as 3.64 ± 3.0 h.

The values above are taken from PMC10099425 (ACS Omega, 2023).
